Test results taken from ChEMBL document CHEMBL1122750, “8-Hydroxy-2-(alkylamino)tetralins and related compounds as central 5-hydroxytryptamine receptor agonists” (1984).
Calls of active or inactive are those of the source. No cut-off for these calls is given here.

Key:
[1] = biological target: T1, Serotonin (5-HT) receptor (Rattus norvegicus) (UniProt P35563+P35365+P32305+P31388+Q9JJ16+P28564+P30994+Q62758+P08909+P14842+P30940+P35364+P19327+P28565); assay: Subcutaneous dose giving half-maximal decrease of 5-HTP formation in the rat brain (limbic); format: functional, tissue-based
Method in brief: (§1)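 Male Sprague-Dawley rats (200–350 g) were reserpinized. Reserpine was dissolved in glacial acetic acid and made up with 5.5% glucose. Test drug was given sc in saline, at neutral pH, 5 or 10 mL/kg. Brain-part 5-HTP formation was measured spectrofluorometrically. ED50 (half-maximal decrease) came from 4–6 dose levels, n = 3-5.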

[2] = biological target: T1, Serotonin (5-HT) receptor (Rattus norvegicus); assay: Subcutaneous dose giving half-maximal decrease of 5-HTP formation in the rat brain (striatum); format: functional, tissue-based; method in brief: as §1
[3] = biological target: T1, Serotonin (5-HT) receptor (Rattus norvegicus); assay: Subcutaneous dose giving half-maximal decrease of 5-HTP formation in the rat brain hemispheres (cortex); format: functional, tissue-based; method in brief: as §1
[4] = biological target: T2, Dopamine receptor (Rattus norvegicus) (UniProt P25115+P19020+P30729+P18901+P61169); assay: Subcutaneous dose giving half-maximal decrease of Dopa formation in the rat brain (limbic); format: functional, tissue-based
[5] = biological target: T2, Dopamine receptor (Rattus norvegicus); assay: Subcutaneous dose giving half-maximal decrease of Dopa formation in the rat brain (striatum); format: functional, tissue-based
Rattus norvegicus [6] = assay: Compound was tested for subcutaneous dose giving half-maximal decrease of 5-HTP formation in the rat brain (limbic); Inactive; format: functional, organism-based; method in brief: as §1
Rattus norvegicus [7] = assay: Compound was tested for subcutaneous dose giving half-maximal decrease of 5-HTP formation in the rat brain (striatum); Inactive; format: functional, organism-based; method in brief: as §1
Rattus norvegicus [8] = assay: Compound was tested for subcutaneous dose giving half-maximal decrease of 5-HTP formation in the rat brain hemispheres (cortex); Inactive; format: functional, organism-based; method in brief: as §1
Rattus norvegicus [9] = assay: Compound was tested for subcutaneous dose giving half-maximal decrease of Dopa formation in the rat brain (limbic); format: functional; details: sc
Rattus norvegicus [10] = assay: Compound was tested for subcutaneous dose giving half-maximal decrease of Dopa formation in the rat brain (striatum); format: functional; details: sc

SMILES	ED50 [1] [µmol/kg]	ED50 [2] [µmol/kg]	ED50 [3] [µmol/kg]	ED50 [4]	ED50 [5]	ED50 (Rattus norvegicus [6])	ED50 (Rattus norvegicus [7])	ED50 (Rattus norvegicus [8])	ED50 (Rattus norvegicus [9]) [µmol/kg]	ED50 (Rattus norvegicus [10]) [µmol/kg]
CCCCNC1CCc2cccc(O)c2C1 (stereo not given)	4.3	4.5	6.3	inactive	inactive	–	–	–	–	–
CCCN(CCC)[C@@H]1CCc2cccc(O)c2C1	0.036	0.047	0.05	inactive	inactive	–	–	–	–	–
CCCN(CCC)C1CCc2cccc(O)c2C1 (racemic)	0.052	0.052	0.063	inactive	inactive	–	–	–	–	–
CCCCCCCCNC1CCc2cccc(O)c2C1 (stereo not given)	–	–	–	inactive	inactive	inactive	inactive	inactive	–	–
CCCN(Cc1ccccc1)C1CCc2cccc(O)c2C1 (stereo not given)	2.7	2.9	2.3	inactive	inactive	–	–	–	–	–
CNC1CCc2cccc(O)c2C1 (stereo not given)	1.5	1.6	1.8	inactive	inactive	–	–	–	–	–
CC(C)NC1CCc2cccc(O)c2C1 (stereo not given)	2.6	2.9	4.1	inactive	inactive	–	–	–	–	–
CN(C)C1CCc2cccc(O)c2C1 (stereo not given)	0.38	0.43	0.36	inactive	inactive	–	–	–	–	–
CCCN(CCC)[C@H]1CCc2cccc(O)c2C1	0.061	0.065	0.077	inactive	inactive	–	–	–	–	–
Oc1cccc2c1CC(N1CCCCC1)CC2 (stereo not given)	1.6	1.1	1.4	inactive	inactive	–	–	–	–	–
CCCCN(CCCC)C1CCc2cccc(O)c2C1 (stereo not given)	5	6.6	5.7	inactive	inactive	–	–	–	–	–
CCCN(CC)C1CCc2cccc(O)c2C1 (stereo not given)	0.057	0.059	0.066	inactive	inactive	–	–	–	–	–
CCCNC1CCc2cccc(O)c2C1 (stereo not given)	0.14	0.15	0.18	inactive	inactive	–	–	–	–	–
CCCN(CCC)C1CCc2cccc(OC)c2C1 (stereo not given)	0.34	0.29	0.23	inactive	inactive	–	–	–	–	–
CCN(CC)C1CCc2cccc(O)c2C1 (stereo not given)	0.054	0.068	0.07	inactive	inactive	–	–	–	–	–
CCCN(CCC)C1CCc2c(O)ccc(O)c2C1 (stereo not given)	–	–	–	–	–	inactive	inactive	inactive	5.2	5.4
CCN(CC)C(=O)[C@@H]1C=C2c3cccc4[nH]cc(c34)C[C@H]2N(C)C1 [LYSERGIDE]	0.036	0.035	0.036	–	–	–	–	–	0.39	0.395
CCCCN(CCC)C1CCc2cccc(O)c2C1 (stereo not given)	0.27	0.26	0.34	inactive	inactive	–	–	–	–	–
CCCN(CCC)C1CCc2c(OC)ccc(OC)c2C1 (stereo not given)	–	–	–	–	–	inactive	inactive	inactive	0.905	1.24
CCNC1CCc2cccc(O)c2C1 (stereo not given)	0.27	0.2	0.22	inactive	inactive	–	–	–	–	–
